Results as given in publication PMC8178204 (Cancer research, 2021).

How the values were obtained:
[1] = system: LC3, p62, LAMP2; test: Immunoblot time course of autophagy-degraded proteins in SW480 cells; type: cell-based, human; conditions: for p62 accumulation, p38MAPK inhibitor alone: SW480, 1 or 3 days
[2] = system: SW480 cells; test: Cell survival, dead cells and proliferation of SW480 cells; type: cell-based, human; conditions: SW480, 0.125 μM WX8 and/or 5 μM SB202190
[3] = system: SW480 colon adenocarcinoma xenografts; test: SW480 xenograft in nude mice; conditions: for reduction of tumor growth: 20 mg/kg WX8 and/or 12.5 mg/kg SB202190, day 22; for Ki-67 positive tumor cells: tumor sections
[4] = system: HCT116 and A375 (sensitive), WI38 and Hs27 (resistant) cell lines; test: Cell survival, sensitive versus resistant cell lines; type: cell-based, human
[5] = system: Cathepsin D; test: Cathepsin D maturation in SW480 cells; type: cell-based, human; conditions: SW480, 0.125 μM WX8 with or without 5 μM SB202190
Outline: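 SW480 cells were cultured for the indicated times with 0.125 μM WX8, 5 μM SB202190, or both, each diluted 1:1,000 from DMSO stocks, with DMSO as vehicle. Cells were trypsinized and pooled with unattached cells, then lysed in SDS sample buffer. Precursor and mature Cathepsin D were immunoblotted (nitrocellulose, peroxidase secondary, chemiluminescence) and quantified by densitometry of low-exposure images.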

[6] = system: LC3, p62; type: cell-based, human; conditions: 0.5 μM WX8, all four cell lines
[7] = system: MCF10A cells; test: Cell survival of MCF10A cells after p38MAPK siRNA depletion; type: cell-based, human; conditions: 0.5 μM WX8, 3 days
[8] = system: 12 cancer lines; test: Cell survival after 3 days, viable cell count with FACS; type: cell-based, human; conditions: read-out: median IC50 (concentration that cause 50% reduction in cell survival), 3 days of treatment
[9] = system: 8 normal fibroblast cell lines; test: as above; type: cell-based, human; conditions: read-out: median IC50 (concentration that cause 50% reduction in cell survival), 3 days of treatment
[10] = SW480, 0.125 μM WX8 and/or 5 μM SB202190
[11] = 20 mg/kg WX8 and/or 12.5 mg/kg SB202190

Compound | p62 accumulation, p38MAPK inhibitor alone [1] | LAMP2 level increase [1, 10] | p62 level increase [1, 10] | total LC3 protein accumulation above initial levels [1, 10] | effect on proliferation (cell divisions per day) over time [2] | adverse effects (mouse behavior, body weight) ([3]; daily intraperitoneal, 20 mg/kg WX8 and/or 12.5 mg/kg SB202190) | reduction of tumor growth ([3]; daily intraperitoneal) | Ki-67 positive tumor cells [3, 11] | difference in sensitivity to WX8 between sensitive and resistant cell lines [4] | day at which active Cathepsin D reappeared [5] | Total LC3 and the LC3-II/I ratio [6] | p62 level [6] | reduction of cell survival ([7]; control siRNA-transfected cells) | reduction of cell survival ([7]; highest levels of p38MAPK depletion) | time course of LC3 and p62 protein levels [1, 10] | IC50 [8] | IC50 [9]
CC(C)(C)Cn1c(N)nc2ccc(-c3[nH]c(C(C)(C)C)nc3-c3ccc(F)cc3)nc21 [LY2228820] | caused accumulation of p62 |  |  |  |  |  |  |  |  |  |  |  |  |  |  |  | 
Oc1ccc(-c2nc(-c3ccncc3)c(-c3ccc(F)cc3)[nH]2)cc1 [SB202190] | caused accumulation of p62 | about 3 fold | about 3 fold | 2 fold | reduced proliferation for up to two days | No adverse effects were apparent | 28% | about 75% |  |  |  |  |  |  |  |  | 
C(=N\Nc1nc(Nc2ccccc2)nc(N2CCOCC2)n1)/c1c[nH]c2ccccc12 [WX8] |  | about 3 fold | about 3 fold | 5 fold | reduced proliferation for up to two days |  | 22% | about 75% | approximately 16 fold | 3 days | increased | p62 accumulation | 20% | 65% | peaked on day 2 | 0.2 µM | 2.7 µM
